Measured values as given in ChEMBL document CHEMBL2311288, “Discovery of liver-targeted inhibitors of stearoyl-CoA desaturase (SCD1)” (Bioorg Med Chem Lett, 2013).

Assays:
Acyl-CoA desaturase 1 [1] = target: T1, Acyl-CoA desaturase 1 (Rattus norvegicus, UniProt P07308); test: Inhibition of rat SCD1 by rat microsomal assay
T1 sequence (P07308 whole entry): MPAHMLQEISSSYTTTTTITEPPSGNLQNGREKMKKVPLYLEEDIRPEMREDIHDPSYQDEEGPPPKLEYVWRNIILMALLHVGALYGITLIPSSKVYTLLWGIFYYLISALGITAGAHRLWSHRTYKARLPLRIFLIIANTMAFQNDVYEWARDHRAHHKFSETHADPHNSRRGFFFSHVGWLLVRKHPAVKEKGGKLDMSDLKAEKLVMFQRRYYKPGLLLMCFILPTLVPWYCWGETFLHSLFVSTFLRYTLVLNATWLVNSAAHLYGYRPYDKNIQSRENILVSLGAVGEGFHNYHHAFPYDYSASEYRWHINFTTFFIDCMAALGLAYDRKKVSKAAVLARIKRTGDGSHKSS
In short: (§1)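 Microsomal desaturase activity was measured in 100 mM Tris HCl pH 7.3 with 2 mM NADH and [9,10-3H]stearoyl-CoA for 15 min at room temperature. The reaction was stopped on ice with trichloroacetic acid, then passed through activated charcoal, and tritium in the filtrate was counted. Compounds were tested in 2% DMSO final. Percent inhibition = (total−sample)/(total−blank)×100, with the blank set by 10⁻⁴ M of a standard inhibitor.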

[2] = Cmax in rat at 10 mg/kg; type: ADME, organism-based; design: dose 10 mg/kg; details: in vivo
In short: (§2)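 Rats were given a single 10 mg/kg dose. Plasma exposure (AUC, Cmax) was determined, and drug concentrations in plasma, brain and liver were measured at 6 h post-dose. The liver/plasma ratio was taken from the 6 h levels.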

Rattus norvegicus = test: AUC in rat at 10 mg/kg; type: ADME, organism-based, Plasma; design: dose 10 mg/kg; details: in vivo; in short: as §2
[3] = Ratio of drug level in liver to plasma of rat at 10 mg/kg measured after 6 hrs; type: ADME, organism-based; design: dose 10 mg/kg; in short: as §2
[4] = Drug level in liver in rat at 10 mg/kg measured after 6 hrs; type: ADME, organism-based; design: dose 10 mg/kg; details: read-out: Drug uptake; in short: as §2
[5] = Plasma concentration in rat at 10 mg/kg measured after 6 hrs; type: ADME, organism-based; design: dose 10 mg/kg; in short: as §2
Acyl-CoA desaturase 1 [6] = target: T2, Acyl-CoA desaturase 1 (Mus musculus, UniProt P13516); test: Inhibition of mouse SCD1; in short: as §1
T2 sequence (P13516 whole entry): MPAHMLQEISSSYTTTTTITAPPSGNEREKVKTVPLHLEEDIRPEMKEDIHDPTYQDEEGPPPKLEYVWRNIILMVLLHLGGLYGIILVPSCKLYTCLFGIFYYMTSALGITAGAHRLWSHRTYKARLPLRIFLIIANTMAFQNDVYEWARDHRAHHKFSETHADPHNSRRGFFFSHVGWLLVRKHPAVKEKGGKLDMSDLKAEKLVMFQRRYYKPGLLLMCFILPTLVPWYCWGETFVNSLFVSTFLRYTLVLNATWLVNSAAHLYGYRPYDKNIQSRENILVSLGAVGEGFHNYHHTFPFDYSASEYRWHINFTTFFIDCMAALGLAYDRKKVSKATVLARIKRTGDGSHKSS

Structure (SMILES) | IC50 (Acyl-CoA desaturase 1 [1]) [nM] | further results
Fc1cccc2c1CCC1(CCN(c3ccc(-c4nnc(Cc5cccnc5)o4)nn3)CC1)O2 | 2 | –
Cc1c(C(=O)Nc2ccn(C)n2)ncn1Cc1cccc(C(F)(F)F)c1 | 11.7 | –
N#Cc1cnc(N2CCC3(CC2)CCN(Cc2cccc(C(F)(F)F)c2)c2ccccc2O3)s1 | 1 | Cmax [2]: 105 ng/g; AUC (Rattus norvegicus): 383 ng·h/g; Kp at 6 h [3]: 20; concentration at 6 h [4]: 1510 ng/g; concentration at 6 h [5]: 72 ng/g
CNC(=O)c1cnc(N2CCC3(CC2)CCN(Cc2cccc(C(F)(F)F)c2)c2ccccc2O3)s1 | 3 | AUC (Rattus norvegicus): 0 ng·h/g
CNC(=O)c1cnc(N2CCC3(CC2)CCN(Cc2ccc(C(C)(C)C)cc2)c2ccccc2O3)s1 | 4 | –
NC(=O)c1cnc(N2CCC3(CC2)CCN(Cc2cccc(C(F)(F)F)c2)c2ccccc2O3)s1 | 3 | Cmax [2]: 45 ng/g; AUC (Rattus norvegicus): 58 ng·h/g; concentration at 6 h [4]: < 10 ng/g
O=C(O)c1ccc(N2CCC3(CC2)CCN(Cc2cccc(C(F)(F)F)c2)c2ccccc2O3)nn1 | 4700 | –
NC(=O)c1ccc(N2CCC3(CC2)CCN(Cc2cccc(C(F)(F)F)c2)c2ccccc2O3)nn1 | 10 | –
CCCNC(=O)c1ccc(N2CCC3(CC2)CCN(Cc2cccc(C(F)(F)F)c2)c2ccccc2O3)nn1 | 130 | –
O=C(NCCC1CC1)c1cnc(N2CCC3(CC2)CCN(Cc2cccc(C(F)(F)F)c2)c2ccccc2O3)s1 | 930 | –
O=C(NCCC1CC1)c1ccc(N2CCC3(CC2)CCN(Cc2cccc(C(F)(F)F)c2)c2ccccc2O3)cc1 | 2200 | –
O=C(NCCC1CC1)c1ccc(N2CCC3(CC2)CCN(Cc2cccc(C(F)(F)F)c2)c2ccccc2O3)nc1 | 12 | Cmax [2]: 45 ng/g; AUC (Rattus norvegicus): 23 ng·h/g; concentration at 6 h [4]: < 10 ng/g
O=C(NCCC1CC1)c1ccc(N2CCC3(CC2)CCN(Cc2cccc(C(F)(F)F)c2)c2ccccc2O3)nn1 | 4 | Cmax [2]: 209 ng/g; AUC (Rattus norvegicus): 105 ng·h/g; concentration at 6 h [4]: < 10 ng/g
CC(C)(C)c1ccc(CN2CCC3(CCN(c4ccc(C(=O)NCCC5CC5)nn4)CC3)Oc3ccccc32)cc1 | 40 | –
CC(C)(C)c1ccc(CC(=O)N2CCC3(CC2)CCN(CC#N)c2ccccc2O3)cc1 | 440 | –
CC(C)(C)c1ccc(CN2CCC3(CCN(C(=O)CNC(=O)c4cccnc4)CC3)Oc3ccccc32)cc1 | 1500 | Cmax [2]: 169 ng/g; AUC (Rattus norvegicus): 341 ng·h/g; Kp at 6 h [3]: 13; concentration at 6 h [4]: 232 ng/g; concentration at 6 h [5]: 18 ng/g
CC(C)(C)c1ccc(CN2CCC3(CCN(C(=O)CNC(=O)c4ccco4)CC3)Oc3ccccc32)cc1 | 19 | –
O=C(NCC(=O)N1CCC2(CC1)CCN(Cc1cccc(C(F)(F)F)c1)c1ccccc1O2)c1ccco1 | 380 | –
O=C(NCC(=O)N1CCC2(CC1)CCN(Cc1cccc(C(F)(F)F)c1)c1ccccc1O2)c1ccccc1 | 2600 | –
CC(=O)NCC(=O)N1CCC2(CC1)CCN(Cc1ccc(C)cc1)c1ccccc1O2 | 1100 | –
CCc1ccc(CN2CCC3(CCN(C(=O)CNC(C)=O)CC3)Oc3ccccc32)cc1 | 57 | Cmax [2]: 579 ng/g; AUC (Rattus norvegicus): 1288 ng·h/g; concentration at 6 h [4]: < 100 ng/g; concentration at 6 h [5]: 19 ng/g
CC(=O)NCC(=O)N1CCC2(CC1)CCN(CCc1ccc(C(C)C)cc1)c1ccccc1O2 | 42 | Cmax [2]: 875 ng/g; AUC (Rattus norvegicus): 2608 ng·h/g; Kp at 6 h [3]: 17; concentration at 6 h [4]: 1660 ng/g; concentration at 6 h [5]: 100 ng/g

Structure (SMILES) | IC50 (Acyl-CoA desaturase 1 [1]) [nM] | further results
CC(=O)NCC(=O)N1CCC2(CC1)CCN(Cc1ccc(C(C)(C)C)cc1)c1ccccc1O2 | 17 | Cmax [2]: 1100 ng/g; AUC (Rattus norvegicus): 3464 ng·h/g; Kp at 6 h [3]: 13; concentration at 6 h [4]: 2670 ng/g; concentration at 6 h [5]: 210 ng/g
CC(=O)NCC(=O)N1CCC2(CC1)CCN(Cc1cccc(Cl)c1)c1ccccc1O2 | 830 | –
COc1cccc(CN2CCC3(CCN(C(=O)CNC(C)=O)CC3)Oc3ccccc32)c1 | 1800 | –
CC(=O)NCC(=O)N1CCC2(CC1)CCN(Cc1cccc(OC(F)(F)F)c1)c1ccccc1O2 | 680 | –
CC(=O)NCC(=O)N1CCC2(CC1)CCN(Cc1cccc(C(F)(F)F)c1)c1ccccc1O2 | 32 | –
CC(=O)NCC(=O)N1CCC2(CC1)CCN(Cc1ccc(F)cc1)c1ccccc1O2 | 460 | –
CC(=O)NCC(=O)N1CCC2(CC1)CCN(Cc1ccc(Cl)cc1)c1ccccc1O2 | > 10000 | –
CC(=O)NCC(=O)N1CCC2(CC1)CCN(Cc1ccccc1F)c1ccccc1O2 | > 10000 | –
CC(=O)NCC(=O)N1CCC2(CC1)CCN(Cc1ccccc1Cl)c1ccccc1O2 | 1200 | –
CC(=O)NCC(=O)N1CCC2(CC1)CCN(Cc1ccccc1C)c1ccccc1O2 | 1200 | –
CCc1ccccc1CN1CCC2(CCN(C(=O)CNC(C)=O)CC2)Oc2ccccc21 | 430 | –
COc1ccccc1CN1CCC2(CCN(C(=O)CNC(C)=O)CC2)Oc2ccccc21 | 2900 | –
CC(=O)NCC(=O)N1CCC2(CC1)CCN(Cc1cccc(F)c1)c1ccccc1O2 | > 10000 | –
CC(=O)NCC(=O)N1CCC2(CC1)CCN(CCC(C)C)c1ccccc1O2 | – | IC50 (Acyl-CoA desaturase 1 [6]): 6400 nM
CC(=O)NCC(=O)N1CCC2(CC1)CCN(Cc1ccccc1)c1ccccc1O2 | 1200 | –
CC(=O)NCC(=O)N1CCC2(CC1)CCN(CC(C)C)c1ccccc1O2 | > 10000 | –
CCCN1CCC2(CCN(C(=O)CNC(C)=O)CC2)Oc2ccccc21 | > 10000 | –
CC(=O)NCC(=O)N1CCC2(CC1)CCN(c1ccccc1)c1ccccc1O2 | > 10000 | –
CC(=O)NCC(=O)N1CCC2(CC1)CCN(CCc1ccccc1)c1ccccc1O2 | 1600 | –
COc1ccc(C(F)(F)F)c(C(=O)N2CCN(c3ccc(C(=O)NCCCc4ccccc4)cn3)CC2)c1 | 100 | –
O=C(O)Cn1nnc(-c2cc(N3CCC(Oc4ccccc4C(F)(F)F)CC3)no2)n1 | 3 | –
O=C(CO)Nc1ccc2ncn(Cc3ccc(Cl)c(Cl)c3)c(=O)c2c1 | 261 | –
